Arbovirus anti – arbovirus infection inhibition. arbovirus infection cell-based antiviral screen. inhibition, % at 10 µM. 200,000 compounds, 0.37% hits; in the data active means inhibition above about 30%
Cl transport mod – modulators of human KCC2 chloride dependent transport; B-score of Tl+ flux slope (higher = more flux/activation; lower = inhibition) at 10 µM; 190,000 compounds, 2.2% hits; KCC2 cells, thallium flux FluoZin-2 fluorescence; AID 1456;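 active means thallium flux slope and its plate-corrected score both differing from the plate sample mean at a set confidence after two filtering rounds, in either direction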;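 further: slope of fluorescence scaled to starting intensity during 10 to 20 s after thallium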
ROMK mod – human ROMK K+ channel modulation, primary screen; P48048; Tet-inducible ROMK, thallium flux fluorescence; actives lie on both sides; B-score at 10 µM; 130,000 compounds, 2% hits;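 active means signal ratio slope over the read window, or its plate-corrected B-score, at least 3 SD from the plate mean, either direction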;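 further: B-score of the F/F0 ratio slope over 7 to 12 s after thallium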
PKD1 inh – blocks activity of human protein kinase D1 | Q15139 | PKD1 kinase fluorescence polarization assay | inhibition, % (concentration not given with the values) | 200,000 compounds, 0.056% hits; in the data active means inhibition above about 50%
MDM2 E3 inh – inhibitors of human Mdm2 E3 ubiquitin ligase. signal enhancement, % at 5 µM. 210,000 compounds, 0.11% hits. cell-based MDM2 ubiquitination luciferase reporter, 2 h; 0 = plate control, 100 = twice control, blank-subtracted;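 active means signal enhancement of 30% or more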;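 further: luminescence tracks abundance of the self-degrading MDM2-luciferase fusion protein; higher signal means inhibition of MDM2 E3 ligase activity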
Target sequence (Q00987 whole entry, looked up, the tested form may be a part): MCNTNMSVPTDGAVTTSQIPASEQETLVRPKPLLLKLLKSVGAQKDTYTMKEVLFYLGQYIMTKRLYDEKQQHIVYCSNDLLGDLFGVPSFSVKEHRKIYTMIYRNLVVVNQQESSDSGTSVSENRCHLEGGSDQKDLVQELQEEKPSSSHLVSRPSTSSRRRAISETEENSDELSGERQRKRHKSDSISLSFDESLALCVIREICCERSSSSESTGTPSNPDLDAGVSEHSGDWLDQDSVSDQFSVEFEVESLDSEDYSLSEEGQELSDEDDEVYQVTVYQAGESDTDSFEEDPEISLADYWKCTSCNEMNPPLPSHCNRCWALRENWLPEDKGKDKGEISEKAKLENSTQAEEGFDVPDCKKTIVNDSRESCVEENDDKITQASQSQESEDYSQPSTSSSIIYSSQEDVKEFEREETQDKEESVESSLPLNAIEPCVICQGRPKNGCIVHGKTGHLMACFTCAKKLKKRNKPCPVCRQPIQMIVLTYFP
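Assay system: stable mammalian line carrying autodegrading MDM2–luciferase fusion reporter; Input: 2000 cells in each well; Compound dosing: single-point 5 µM; Schedule: 2 h compound exposure at 37 °C; Signal: SteadyLite luciferase luminescence after 15 min room-temperature reagent incubation; Evaluation: % luminescence enhancement versus blank-corrected plate control mean; Benchmarks: plate controls and plate blanks.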
m-calpain inh – inhibitors of pig calpain II; purified calpain II, fluorogenic peptide substrate, 30 min; inhibition, % at 16 µM; 220,000 compounds, 0.37% hits; AID 1236;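 active means inhibition above about 50%, limit read from the data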
KCC2 secondary – KCC2 (human) modulation, secondary assay. normalised thallium flux (F/F0 slope) at 10 µM. HEK293-KCC2, thallium flux, FluoZin2 fluorescence; active compounds read high. 3,700 compounds, 15% hits. shares compounds with Cl transport mod. AID 1713;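 active means thallium flux slope above the same plate's solvent-only control mean plus 3 SD; inconclusive means the two replicate wells disagree; inactive means no significant difference from solvent-only control wells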
KCC2 bumet counter – thallium flux despite bumetanide block in KCC2 cells, secondary assay 3; normalized thallium flux at 10 µM; AID 1714; 3,700 compounds, 49% hits; HEK293-KCC2 + bumetanide/ouabain, thallium flux FluoZin2; active compounds read high; shares compounds with Cl transport mod;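 active means thallium entry rate above the same plate's blocked-transporter control wells by more than 3 SD; inconclusive means the two repeat wells disagree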;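 further: raw slope of fluorescence over initial fluorescence between 10 and 20 s after thallium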
KCC2 secondary2 – confirmation of human KCC2 transport modulators | shares compounds with Cl transport mod | HEK293-KCC2, thallium flux FluoZin2 fluorescence; actives lie on both sides; F/F0 rise rate, 10–20 s post-thallium | normalized thallium flux at 10 µM | 3,700 compounds, 23% hits | AID 1715;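 active means thallium flux slope more than 3 SD above or below the plate's solvent-only control mean, mostly below; inconclusive means the two repeat wells disagreed; inactive means no significant shift from solvent-only controls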;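 further: raw slope with 0.1% DMSO as baseline and bumetanide as block control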
HEK counter1 – parental HEK flux effect, counter-screen; shares compounds with Cl transport mod; HEK293 parental cells, thallium flux FluoZin2, ouabain; baseline-ratio fluorescence slope, 10–20 s after thallium; thallium flux rate (normalised fluorescence) at 10 µM; 3,700 compounds, 46% hits;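 active means thallium flux rate significantly above the same plate's solvent-only control wells, beyond their mean plus 3 SD; inconclusive means the two replicate wells gave conflicting results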
KCC2 ouabain – confirmation of human KCC2 modulators with ouabain | shares compounds with Cl transport mod | HEK293-KCC2, thallium flux FluoZin2 fluorescence; bidirectional: low = inhibitor, high = activator | raw Tl+ flux slope (below DMSO = inhibition, above = activation) at 10 µM | 3,700 compounds, 48% hits;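 active means thallium flux slope beyond 3 SD from same-plate DMSO control mean in most replicates, usually higher, sometimes lower; inconclusive means repeat tests gave conflicting results; inactive means no significant difference from controls in most replicates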;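 further: slope of initial-normalized fluorescence between seconds 10 and 20 after thallium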
HEK293 Tl flux2 – acts in parental HEK cells, second KCC2 counter-screen; shares compounds with Cl transport mod; 3,700 compounds, 33% hits; HEK293 parental, thallium flux FluoZin-2 fluorescence slope; AID 1718; thallium flux slope at 10 µM;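 active means thallium flux slope above the same plate's solvent-control mean plus 3 SD in both duplicate wells; inconclusive means duplicate wells that disagreed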;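 further: run without ouabain in cells lacking the KCC2 cotransporter; slope of fluorescence scaled to its starting value between 10 and 20 s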
An asterisk follows results filed as active. An excerpt weighted towards active compounds, which were near 3.7% of everything screened.

Screening CC(C)Oc1cccc(C(=O)Nc2ccccc2N2CCOCC2)c1 returned Arbovirus anti 8, Cl transport mod -8.5*, PKD1 inh -4, MDM2 E3 inh 13, m-calpain inh -22, KCC2 secondary 0.0081, KCC2 bumet counter 0.0051, KCC2 secondary2 0.031, HEK counter1 0.0069, KCC2 ouabain 0.033 and HEK293 Tl flux2 0.011.
O=C(NNC(=S)NC(=O)c1ccco1)c1ccc(F)cc1 was read as Cl transport mod 60*, MDM2 E3 inh -4, m-calpain inh -10, KCC2 secondary 0.026*, KCC2 bumet counter 0.063*, KCC2 secondary2 inconclusive, HEK counter1 0.035*, KCC2 ouabain 0.043* and HEK293 Tl flux2 0.019*.
Screening CS(=O)(=O)Nc1ccc(C(=O)N2CCN(c3ccccc3)CC2)cc1 returned Arbovirus anti 7, Cl transport mod 0.22, PKD1 inh -11, MDM2 E3 inh -5, m-calpain inh 2, KCC2 secondary 0.0077, KCC2 bumet counter 0.0043, KCC2 secondary2 0.027, HEK counter1 0.0078, KCC2 ouabain 0.018 and HEK293 Tl flux2 0.0098.
`COc1cc(CC(NC(C)=O)C(=O)NC2CCN(c3nc(OC)nc(OC)n3)CC2)cc(OC)c1` (stereo unspecified) gave m-calpain inh -10.
Screening Cc1cc(Cl)ccc1Oc1ccccc1C(=O)CC#N returned Arbovirus anti -11, Cl transport mod -5.5*, ROMK mod -0.71, PKD1 inh -1, MDM2 E3 inh -6, m-calpain inh -37, KCC2 secondary 0.0064, KCC2 bumet counter 0.0048, KCC2 secondary2 inconclusive, HEK counter1 0.0065, KCC2 ouabain inconclusive and HEK293 Tl flux2 0.0093.
For O=C(CSc1ccc2ccccc2c1)N1CCN(c2ccc(O)cc2)CC1 the results were Cl transport mod -1.1, MDM2 E3 inh 1 and m-calpain inh -2.
`CN(Cc1ccccc1)C(=O)CSc1nc2ccccc2c(=O)n1Cc1ccco1` gave Arbovirus anti 13, Cl transport mod -3.5*, PKD1 inh 1, MDM2 E3 inh 15, m-calpain inh 5, KCC2 secondary 0.0072, KCC2 bumet counter 0.0031*, KCC2 secondary2 0.026*, HEK counter1 0.0058*, KCC2 ouabain 0.015* and HEK293 Tl flux2 inconclusive.
For O=C(CSc1nc2ccccc2c(=O)n1Cc1ccc(Cl)cc1)NCc1cccs1 the results were Arbovirus anti -6, Cl transport mod 3.5, ROMK mod 0.6, PKD1 inh -15, MDM2 E3 inh 11 and m-calpain inh 21.
For CCCCN(C)CCC(=O)Nc1ccc2c(c1)CCC2 the results were Arbovirus anti -4, Cl transport mod 6.1*, ROMK mod -0.11, PKD1 inh -3, MDM2 E3 inh -3, m-calpain inh -35, KCC2 secondary 0.0067, KCC2 bumet counter inconclusive, KCC2 secondary2 0.031, HEK counter1 0.008, KCC2 ouabain 0.018 and HEK293 Tl flux2 0.011.
For O=C(NC(=S)NNC(=O)c1cccs1)c1ccco1 the results were Arbovirus anti -22, Cl transport mod 3.6*, ROMK mod 0.44, PKD1 inh -4, MDM2 E3 inh -12, m-calpain inh 10, KCC2 secondary 0.018*, KCC2 bumet counter 0.029*, KCC2 secondary2 0.038, HEK counter1 0.019*, KCC2 ouabain 0.036* and HEK293 Tl flux2 0.013*.
`O=C(NC(=S)N1CCc2ccccc21)C1CCC1` gave Arbovirus anti 5, Cl transport mod 14*, ROMK mod -0.0029, PKD1 inh 4, MDM2 E3 inh -21, m-calpain inh 26, KCC2 secondary 0.0082, KCC2 bumet counter 0.025*, KCC2 secondary2 0.033, HEK counter1 0.018*, KCC2 ouabain inconclusive and HEK293 Tl flux2 0.016*.
`Cc1nc(C(=O)NNC(=O)c2ccccc2)c(C(F)(F)F)o1` gave Cl transport mod 4.2*, MDM2 E3 inh -9, m-calpain inh -18, KCC2 secondary 0.0058, KCC2 bumet counter 0.0065*, KCC2 secondary2 inconclusive, HEK counter1 0.0087*, KCC2 ouabain 0.019 and HEK293 Tl flux2 0.01.
For O=C(N/N=C\c1ccc(Cl)s1)C1COc2ccccc2O1 (stereo unspecified) the results were Cl transport mod 12*, ROMK mod 0.29, MDM2 E3 inh -4, m-calpain inh 5, KCC2 secondary 0.0094, KCC2 bumet counter 0.011*, KCC2 secondary2 0.035, HEK counter1 inconclusive, KCC2 ouabain inconclusive and HEK293 Tl flux2 0.013.
Screening O=C(O)/C=C/C(=O)Nc1ccc(S(=O)(=O)N2CCCC2)cc1 returned Arbovirus anti 15, Cl transport mod 0.21, PKD1 inh -4, MDM2 E3 inh 30 and m-calpain inh -35.
CC1=CC(C)[C@H](/C=N/n2c(=O)[nH]c3c([nH]c4ccc(C)cc43)c2=O)C(C)C1 (stereo partly specified) was read as Arbovirus anti -14, Cl transport mod -1.1, ROMK mod 0.078, PKD1 inh 6, MDM2 E3 inh -93 and m-calpain inh -12.
For Cc1ccc(O)c(-c2cc(C(=O)Nc3ccc(S(=O)(=O)N4CC(C)OC(C)C4)cc3)[nH]n2)c1 (stereo unspecified) the results were Arbovirus anti 12, Cl transport mod 0.9, PKD1 inh -1, MDM2 E3 inh -4 and m-calpain inh -56.
Screening O=C(CCl)Nc1cccc(S(=O)(=O)NC2=NCCC2)c1 returned Cl transport mod 0.61 and m-calpain inh -20.
O=S(=O)(NCc1ccccc1)c1ccc(S(=O)(=O)NCC2CCCO2)cc1 (stereo unspecified) was read as Arbovirus anti 0, Cl transport mod 0.092, ROMK mod -0.54, PKD1 inh -4, MDM2 E3 inh -3 and m-calpain inh 8.

Screens from PubChem.
